In brackets after ≈: the same amount, converted by molar mass. Activity calls are given as the source filed them. The rule behind the calls is not given here.
How the values were obtained:
Enterococcus faecalis [1] = assay: Antibacterial activity against Enterococcus faecalis ATCC 29212 by broth microdilution method; assay type: functional
Summary of the method: (§1)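 MIC by CLSI broth microdilution (M07-A8 for aerobes; M11-A7 for anaerobes).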

Streptococcus pyogenes = assay: Antibacterial activity against Streptococcus pyogenes ATCC BAA-595 by broth microdilution method; assay type: functional; summary of the method: as §1
Staphylococcus aureus [2] = assay: Antibacterial activity against methicillin-resistant Staphylococcus aureus isolate AKH Vienna A4.018 by broth microdilution method; assay type: functional
Summary of the method: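 Broth microdilution MIC following CLSI M07-A8 (2009) and M11-A7 guidelines.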

[3] = Antibacterial activity against Clostridium difficile ATCC 43255 by broth microdilution method; assay type: functional; details: Clostridioides difficile; summary of the method: as §1
Enterococcus faecium = assay: Antibacterial activity against Enterococcus faecium 7130724 by broth microdilution method; assay type: functional; summary of the method: as §1
[4] = Volume of distribution at steady state in Sprague-Dawley rat at 1 mg/kg, iv; assay type: ADME, organism-based; design: dose 1 mg/kg, route intravenous; details: in vivo, read-out: Vdss
Summary of the method: (§2)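 Intravenous PK (N = 2) in male Sprague−Dawley rats (220−270 g, about 6−10 weeks old) with dual jugular vein cannulas. Rats were fasted overnight before dosing and for 8 h after. Blood was collected into K2EDTA tubes and plasma was assayed by LC-MS/MS.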

Staphylococcus aureus [5] = assay: Antibacterial activity against Staphylococcus aureus ATCC 49951 infected in iv dosed CD1 mouse assessed as protection from lethal infection administered 1 hr and 5 hrs post-infection measured after 5 days; assay type: functional; details: for ED50: ATCC 49951, iv
Summary of the method: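 Female CD1 mice (21−25 g) infected ip with 1 × 10^8 CFU/mouse in 0.9% NaCl (10−100× minimal lethal dose). iv tail-vein bolus at 1 and 5 h post-inoculation, several dose levels, six mice per group. Watched 5 days with body temperature monitoring; moribund animals euthanized. ED50 with 95% CI from day-5 survival by probit analysis.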

[6] = Half life in Sprague-Dawley rat at 1 mg/kg, iv; assay type: ADME, organism-based; design: dose 1 mg/kg, route intravenous; details: in vivo; summary of the method: as §2
Enterococcus faecalis [7] = assay: Ratio of daptomycin ED50 to compound ED50 for Enterococcus faecalis isolate NB04025 infected in iv dosed CD1 mouse; assay type: functional
Summary of the method: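 Female CD1 mice (21−25 g) infected intraperitoneally with 1 × 10^8 CFU/mouse E. faecalis in 50% sterile rat fecal extract. Single iv tail-vein bolus given immediately after inoculation, at several dose levels, to groups of six mice. Vehicle was 5% DMA, 30% PEG400, 10% cremophor EL, 5% 0.1 N NaOH and 50% pH 7.4 buffer; daptomycin was given in saline. Survival followed 5 days; ED50 with 95% CI by probit analysis of day-5 survival.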

Enterococcus faecalis [8] = assay: Antibacterial activity against Enterococcus faecalis isolate NB04025; assay type: functional
[9] = AUC in Sprague-Dawley rat at 1 mg/kg, iv; assay type: ADME, organism-based; design: dose 1 mg/kg, route intravenous; details: plasma; summary of the method: as §2
Enterococcus faecalis [10] = assay: Antibacterial activity against Enterococcus faecalis isolate NB04025 infected in iv dosed CD1 mouse assessed as protection from lethal infection after 5 days; assay type: functional; details: for ED50: 120 h
Summary of the method: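 Female CD1 mice (21−25 g) infected ip with 1 × 10^8 CFU/mouse in 50% sterile rat fecal extract (10−100× minimal lethal dose). Single iv tail-vein bolus immediately after inoculation, several dose levels, six mice per group. Observed 5 days with implanted temperature transponders; moribund mice euthanized. ED50 with 95% CI from day-5 survival by probit analysis.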

[11] = Clearance in Sprague-Dawley rat at 1 mg/kg, iv; assay type: ADME, organism-based; design: dose 1 mg/kg, route intravenous; details: in vivo; summary of the method: as §2
Staphylococcus aureus [12] = assay: Antibacterial activity against Staphylococcus aureus ATCC 49951; assay type: functional
Escherichia coli = assay: Inhibition of elongation factor Tu-mediated protein synthesis in Escherichia coli S30 extract after 2 hrs by luciferase reporter gene assay
Summary of the method: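 Coupled transcription/translation in E. coli S30 extract with pBESTluc template DNA, methionine-minus and cysteine-minus amino acid mixes, and S30 premix; test agent added as 40× stock in 20 μL reactions. Incubated 2 h at 37 °C; luciferase formed was read by luminescence after adding an equal volume of SteadyGlo reagent. Kirromycin and puromycin were positive controls; ampicillin was the negative control.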

[13] = Chemical stability of the compound in HCl at room temperature; assay type: physicochemical; details: buffer
[14] = Chemical stability of the compound in water at room temperature; assay type: physicochemical; details: buffer
[15] = Chemical stability of the compound in MeOH at 50 degC; assay type: physicochemical
[16] = Solubility of the compound in DMF solution; assay type: physicochemical
[17] = Chemical stability of the compound in water at 50 degC; assay type: physicochemical; details: buffer
[18] = Chemical stability of the compound in HCl at 50 degC; assay type: physicochemical; details: buffer
[19] = Solubility of the compound in DMSO solution; assay type: physicochemical
[20] = Chemical stability of the compound in MeOH at room temperature; assay type: physicochemical

Structure (SMILES) | MIC (Enterococcus faecalis [1]) [µg/mL] | MIC (Streptococcus pyogenes) [µg/mL] | MIC (Staphylococcus aureus [2]) [µg/mL] | MIC [3] [µg/mL] | MIC (Enterococcus faecium) [µg/mL] | also measured
Cc1sc2nc1C(=O)N[C@@H]([C@H](O)c1ccccc1)c1nc(cs1)C(=O)N[C@@H](Cc1ccc(O)cc1)C(=O)N[C@@H]([C@@H](C)[C@@H](O)CO)c1nc(cs1)-c1nc(cs1)-c1nc(-c3nc(C(N)=O)cs3)ccc1-c1nc(cs1)C(=O)N[C@H]2CC(N)=O | > 32 | > 32 | > 32 | 2 (≈ 1.64 µM) | > 32 | 
Cc1sc2nc1C(=O)N[C@@H]([C@H](O)c1ccccc1)c1nc(cs1)C(=O)N[C@@H](Cc1ccc(O)cc1)C(=O)N[C@@H]([C@@H](C)[C@@H](O)CCl)c1nc(cs1)-c1nc(cs1)-c1nc(-c3nc(C(N)=O)cs3)ccc1-c1nc(cs1)C(=O)N[C@H]2CC(N)=O | 0.25 (≈ 0.202 µM) | 2 (≈ 1.62 µM) | 0.5 (≈ 0.404 µM) | 0.25 (≈ 0.202 µM) | 0.5 (≈ 0.404 µM) | 
Cc1sc2nc1C(=O)N[C@@H]([C@H](O)c1ccccc1)c1nc(cs1)C(=O)N[C@@H](Cc1ccc(O)cc1)C(=O)N[C@@H]([C@@H](C)[C@@H]1CO1)c1nc(cs1)-c1nc(cs1)-c1nc(-c3nc(C(N)=O)cs3)ccc1-c1nc(cs1)C(=O)N[C@H]2CC(N)=O | 0.25 (≈ 0.208 µM) | 2 (≈ 1.67 µM) | 0.5 (≈ 0.417 µM) | 0.003 (≈ 0.0025 µM) | 0.125 (≈ 0.104 µM) | 
Cc1sc2nc1C(=O)NCc1nc(cs1)C(=O)N[C@@H](Cc1ccc(O)cc1)C(=O)N1C[C@H](O)[C@H](C)[C@H]1c1nc(cs1)-c1nc(cs1)-c1nc(-c3nc(C(N)=O)cs3)ccc1-c1nc(cs1)C(=O)N[C@H]2CC(N)=O | 4 (≈ 3.66 µM) | > 32 | 2 (≈ 1.83 µM) |  | 4 (≈ 3.66 µM) | 
Cc1sc2nc1C(=O)N[C@@H]([C@H](O)c1ccccc1)c1nc(cs1)C(=O)N[C@@H](Cc1ccc(O)cc1)C(=O)N1C[C@H](O)[C@H](C)[C@H]1c1nc(cs1)-c1nc(cs1)-c1nc(-c3nc(C(N)=O)cs3)ccc1-c1nc(cs1)C(=O)N[C@H]2CC(N)=O | 0.25 (≈ 0.208 µM) | 1 (≈ 0.833 µM) | 0.25 (≈ 0.208 µM) | < 0.008 | 0.5 (≈ 0.417 µM) | Vd [4]: 0.134 L/kg; Activity (Staphylococcus aureus [5]): Dose-dependent effect; ED50 (Staphylococcus aureus [5]): 8 mg/kg; half-life [6]: 3.4 h; Ratio ED50 (Enterococcus faecalis [7]): 2; MIC (Enterococcus faecalis [8]): 0.125 µg/mL (≈ 0.104 µM); AUC [9]: 1.35 µM·h; Activity (Enterococcus faecalis [10]): Dose-dependent effect; ED50 (Enterococcus faecalis [10]): 1.5 mg/kg; clearance [11]: 10.1 mL/min/kg; MIC (Staphylococcus aureus [12]): 1 µg/mL (≈ 0.833 µM)
Cc1sc2nc1C(=O)N[C@@H]([C@H](O)c1ccccc1)c1nc(cs1)C(=O)N[C@@H](Cc1ccc(O)cc1)C(=O)N[C@@H]([C@@H](C)[C@@H](O)CN)c1nc(cs1)-c1nc(cs1)-c1nc(-c3nc(C(N)=O)cs3)ccc1-c1nc(cs1)C(=O)N[C@H]2CC(N)=O | 1 (≈ 0.821 µM) | > 32 | 2 (≈ 1.64 µM) | 1 (≈ 0.821 µM) | 1 (≈ 0.821 µM) | 
CCCCCCCCCC(=O)N[C@@H](Cc1c[nH]c2ccccc12)C(=O)N[C@H](CC(N)=O)C(=O)N[C@@H](CC(=O)O)C(=O)N[C@@H]1C(=O)NCC(=O)N[C@@H](CCCN)C(=O)N[C@@H](CC(=O)O)C(=O)N[C@H](C)C(=O)N[C@@H](CC(=O)O)C(=O)NCC(=O)N[C@H](CO)C(=O)N[C@@H]([C@H](C)CC(=O)O)C(=O)N[C@@H](CC(=O)c2ccccc2N)C(=O)O[C@@H]1C |  |  |  |  |  | Activity (Staphylococcus aureus [5]): Dose-dependent effect; ED50 (Staphylococcus aureus [5]): 0.3 mg/kg; Activity (Enterococcus faecalis [10]): Dose-dependent effect; ED50 (Enterococcus faecalis [10]): 3 mg/kg
C=C(NC(=O)c1csc(-c2ccc3c(n2)-c2csc(n2)-c2csc(n2)[C@H]([C@@H](C)[C@@H]2CO2)NC(=O)[C@H](Cc2ccc(OC)cc2)NC(=O)c2csc(n2)[C@H]([C@H](O)c2ccccc2)NC(=O)c2nc(sc2C)[C@H](CC(N)=O)NC(=O)c2csc-3n2)n1)C(=O)NC(=C)C(=O)OC | 8 (≈ 5.85 µM) | > 32 | > 32 | 1 (≈ 0.731 µM) | 8 (≈ 5.85 µM) | inhibition (Escherichia coli): inactive
C=C(NC(=O)c1csc(-c2ccc3c(n2)-c2csc(n2)-c2csc(n2)[C@H]([C@@H](C)[C@@H]2CO2)NC(=O)[C@H](Cc2ccc(OC(C)=O)cc2)NC(=O)c2csc(n2)[C@H]([C@H](OC(C)=O)c2ccccc2)NC(=O)c2nc(sc2C)[C@H](CC(N)=O)NC(=O)c2csc-3n2)n1)C(=O)NC(=C)C(=O)OC | 32 (≈ 22.3 µM) | > 32 | > 32 | > 4 | 32 (≈ 22.3 µM) | inhibition (Escherichia coli): inactive
C=C(NC(=O)C(=C)NC(=O)c1csc(-c2ccc3c(n2)-c2csc(n2)-c2csc(n2)[C@H]([C@@H](C)[C@@H]2CO2)NC(=O)[C@H](Cc2ccc(O)cc2)NC(=O)c2csc(n2)[C@H]([C@H](O)c2ccccc2)NC(=O)c2nc(sc2C)[C@H](CC(N)=O)NC(=O)c2csc-3n2)n1)C(=O)O [THIOMURACIN A] | 0.5 (≈ 0.373 µM) | 0.5 (≈ 0.373 µM) | 0.5 (≈ 0.373 µM) | 0.03 (≈ 0.0224 µM) | 0.5 (≈ 0.373 µM) | Stability [13]: Stable; Stability [14]: Stable; Stability [15]: Unstable; solubility [16]: soluble; Stability [17]: Unstable; Stability [18]: Unstable; solubility [19]: soluble; Stability [20]: Stable
C=C(NC(=O)c1csc(-c2ccc3c(n2)-c2csc(n2)-c2csc(n2)[C@H]([C@@H](C)[C@@H]2CO2)NC(=O)[C@H](Cc2ccc(O)cc2)NC(=O)c2csc(n2)[C@H]([C@H](O)c2ccccc2)NC(=O)c2nc(sc2C)[C@H](CC(N)=O)NC(=O)c2csc-3n2)n1)C(=O)NC(=C)C(=O)OC | 8 (≈ 5.91 µM) | > 32 | > 32 | 1 (≈ 0.739 µM) | 8 (≈ 5.91 µM) | inhibition (Escherichia coli): inactive
